Data published in ChEMBL document CHEMBL1124688, “9,11-Epoxy-9-homo-14-thiaprost-5-enoic acid derivatives: potent thromboxane A2 antagonists” (J Med Chem, 1989).
“And” between values parts separate entries of the source, which are not always exact repeats. Equal entries are not always repeated.

How the values were obtained:
[1] = species: Homo sapiens; experiment: (§1) Percentage stimulation on the synthesis of PGE-2 at a dose of 10 uM; type: functional
Procedure, shortened: (§2)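 Arachidonic acid metabolism was measured in a lysed platelet preparation. Thromboxane synthesis (as TxB2) and PGE2 production were determined at each listed test concentration.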

[2] = species: Homo sapiens; experiment: (§3) Percentage stimulation on the synthesis of PGE-2 was at a dose of 100 uM; type: functional; procedure, shortened: as §2
[3] = species: Homo sapiens; experiment: (§4) Percentage stimulation on the synthesis of PGE-2 was at a dose of 1000 uM; type: functional; procedure, shortened: as §2
[4] = test system: thromboxane-A synthase (Homo sapiens); experiment: Percent inhibition on the synthesis of thromboxane B2 at a dose of 10 uM
[5] = test system: thromboxane-A synthase (Homo sapiens); experiment: Percent inhibition on the synthesis of thromboxane B2 at a dose of 100 uM
[6] = test system: thromboxane-A synthase (Homo sapiens); experiment: Percent inhibition on the synthesis of thromboxane B2 at a dose of 1000 uM
[7] = species: Cavia porcellus; experiment: In vitro evaluation for antagonist activity against the contraction-induced by 9,11-azo-PGH2 (0.1 ug/mL); type: functional; conditions: read-out: I50
Procedure, shortened: (§5)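 Guinea pig trachea spirals were contracted by either 9,11-azo-PGH2 (a stable PGH2/TxA2 mimetic) or histamine, and compounds were tested for blockade of these contractions.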

[8] = species: Cavia porcellus; experiment: In vitro evaluation for antagonist activity against the contraction-induced by histamine (1 ug/mL); type: functional; conditions: read-out: I50; procedure, shortened: as §5
[9] = test system: Cavia porcellus; experiment: Change in mean arterial blood pressure(MABP) in guinea pigs by 1 mg/kg of intravenously administered compound; type: functional, Artery; conditions: route intravenous
Procedure, shortened: (§6)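 Anesthetized guinea pigs were challenged with arachidonic acid, and lung mechanics (lung resistance, dynamic compliance) and mean arterial blood pressure were recorded. Compounds were given as a 1.0 mg/kg rapid iv infusion, with n = 5 versus vehicle. Inhibition above 100% denotes reversal of the blood-pressure response.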

[10] = test system: Cavia porcellus; experiment: Inhibition of arachidonic acid-induced response in guinea pigs by 1 mg/kg of intravenously administered compound; type: functional; parameters: scale not given: the % may be the effect or the level left; conditions: route intravenous; procedure, shortened: as §6
[11] = species: Cavia porcellus; experiment: Duration of action of compound for inhibition of arachidonic acid-induced response in guinea pigs; type: functional
[12] = species: Homo sapiens; experiment: (§7) Percent inhibition on the synthesis of thromboxane B2 at a dose of 100 uM; type: functional; procedure, shortened: as §2
[13] = species: Homo sapiens; experiment: Percent inhibition on the synthesis of thromboxane B2 at a dose of 333 uM; type: functional; procedure, shortened: as §2
[14] = species: Homo sapiens; experiment: as §1; type: functional; procedure, shortened: as §2; remark: listed apart in the source
[15] = species: Homo sapiens; experiment: Percentage stimulation on the synthesis of PGE-2 at a dose of 100 uM; type: functional; procedure, shortened: as §2
[16] = species: Homo sapiens; experiment: Percentage stimulation on the synthesis of PGE-2 at a dose of 1000 uM; type: functional; procedure, shortened: as §2
[17] = species: Homo sapiens; experiment: Percentage stimulation on the synthesis of PGE-2 at a dose of 33 uM; type: functional; procedure, shortened: as §2
[18] = species: Homo sapiens; experiment: In vitro evaluation for arachidonic acid induced platelet aggregation of human platelet-rich plasma; type: functional; conditions: read-out: I50
Procedure, shortened: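 Human platelet-rich plasma was aggregated with arachidonic acid (800 μM). An ADP (20 μM)-induced aggregation run served as a counter-screen.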

[19] = species: Rattus norvegicus; experiment: maximal contraction of rat stomach strip by 3 x 10e -7M serotonin; type: functional
[20] = biological target: T1, Thromboxane A2 receptor (Homo sapiens, UniProt P21731); experiment: Inhibition of specific binding of HSQ(5,6-di-3H-SQ 29,548) in washed platelets; parameters: species or system Cavia porcellus
T1 sequence (P21731 whole entry): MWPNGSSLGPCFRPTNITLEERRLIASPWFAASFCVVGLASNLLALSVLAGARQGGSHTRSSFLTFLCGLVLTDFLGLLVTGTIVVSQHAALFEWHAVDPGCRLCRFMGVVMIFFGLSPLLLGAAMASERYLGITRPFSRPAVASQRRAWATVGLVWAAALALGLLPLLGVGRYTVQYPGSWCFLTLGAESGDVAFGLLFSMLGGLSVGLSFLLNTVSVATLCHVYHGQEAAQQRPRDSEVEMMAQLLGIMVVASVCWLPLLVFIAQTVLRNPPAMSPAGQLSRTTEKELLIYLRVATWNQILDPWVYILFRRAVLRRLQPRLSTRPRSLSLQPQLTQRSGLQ

[21] = species: Homo sapiens; experiment: (§8) Percent inhibition on the synthesis of thromboxane B2 at a dose of 1000 uM; type: functional; procedure, shortened: as §2
[22] = species: Homo sapiens; experiment: Percentage stimulation on the synthesis of PGE-2 at a dose of 333 uM; type: functional; procedure, shortened: as §2
[23] = species: Rattus norvegicus; experiment: Concentration required to elicit 50% of the maximal contraction of rat stomach strip; type: functional
Procedure, shortened: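 Rat stomach strip contraction was measured as the concentration giving 50% of the maximal contraction produced by 3×10^-7 M serotonin.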

[24] = species: Cavia porcellus; experiment: Duration of action of compound for Inhibition of arachidonic acid-induced response in guinea pigs; type: functional
[25] = test system: Cavia porcellus; experiment: Change in mean arterial blood pressure in guinea pigs by 1 mg/kg of intravenously administered compound; type: functional, Artery; conditions: route intravenous; procedure, shortened: as §6
[26] = biological target: Thromboxane A2 receptor (Homo sapiens) (UniProt P21731); experiment: Compound was evaluated for inhibition of specific binding of HSQ (5,6-di-3H-SQ 29,548) in washed platelets
[27] = test system: Cavia porcellus; experiment: Change in mean arterial blood pressure(MABP) in guinea pigs by 1 mg/kg of intravenously administered compound; activity MABP; type: functional, Artery; conditions: route intravenous; procedure, shortened: as §6
[28] = biological target: T1, Thromboxane A2 receptor; experiment: Compound was evaluated for inhibition of specific binding of HSQ (5,6-di-3H-SQ 29,548) in washed platelets; parameters: species or system Cavia porcellus
[29] = species: Homo sapiens; experiment: as §3; type: functional; procedure, shortened: as §2; remark: listed apart in the source
[30] = species: Homo sapiens; experiment: as §4; type: functional; procedure, shortened: as §2; remark: listed apart in the source
[31] = species: Homo sapiens; experiment: Percentage stimulation on the synthesis of PGE-2 was at a dose of 33 uM; type: functional; procedure, shortened: as §2
[32] = species: Homo sapiens; experiment: Percentage stimulation on the synthesis of PGE-2 was at a dose of 333 uM; type: functional; procedure, shortened: as §2
[33] = species: Homo sapiens; experiment: Percent inhibition on the synthesis of thromboxane B2 at a dose of 1.0 uM; type: functional; procedure, shortened: as §2
[34] = species: Homo sapiens; experiment: (§9) Percent inhibition on the synthesis of thromboxane B2 at a dose of 10 uM; type: functional; procedure, shortened: as §2
[35] = species: Homo sapiens; experiment: Percent inhibition on the synthesis of thromboxane B2 at a dose of 3.1 uM; type: functional; procedure, shortened: as §2
[36] = species: Homo sapiens; experiment: Percent inhibition on the synthesis of thromboxane B2 at a dose of 31 uM.; type: functional; procedure, shortened: as §2
[37] = species: Homo sapiens; experiment: Percentage stimulation on the synthesis of PGE-2 at a dose of 1.0 uM; type: functional; procedure, shortened: as §2
[38] = species: Homo sapiens; experiment: Percentage stimulation on the synthesis of PGE-2 was at a dose of 10 uM; type: functional; procedure, shortened: as §2
[39] = species: Homo sapiens; experiment: Percentage stimulation on the synthesis of PGE-2 was at a dose of 3.1 uM; type: functional; procedure, shortened: as §2
[40] = species: Homo sapiens; experiment: Percentage stimulation on the synthesis of PGE-2 was at a dose of 31 uM; type: functional; procedure, shortened: as §2
[41] = species: Homo sapiens; experiment: as §9; type: functional; procedure, shortened: as §2; remark: listed apart in the source
[42] = species: Homo sapiens; experiment: as §7; type: functional; procedure, shortened: as §2; remark: listed apart in the source
[43] = species: Homo sapiens; experiment: as §8; type: functional; procedure, shortened: as §2; remark: listed apart in the source

CCCCCCSC[C@H]1C2CC[C@@H](O2)[C@H]1C/C=C\CCCC(=O)O (single isomer, unassigned; (+)) [listing 1 of 2 here]
Stimulation [1]: 27%
Stimulation [2]: 44%
Stimulation [3]: -51%
inhibition [4]: 33%
inhibition [5]: 45%
inhibition [6]: 75%

C=CCSCC1C2CCC(O2)C1C/C=C\CCCC(=O)O (stereo not given)
IC50 [7]: 3.8 µM
IC50 [8]: > 100 µM
Agonist activity ([9]; 1 mg/kg): 115% and 165%
Activity [10]: 273% and 98%
Duration [11]: >60 min
Inhibition [12]: 22.1%
Inhibition [13]: 51.8%
Stimulation [14]: 220%
Stimulation [15]: 860%
Stimulation [16]: 1820%
Stimulation [17]: 380%
IC50 [18]: 0.5 µM
Contraction [19]: 26%
Kd [20]: 0.076 µM
Inhibition [21]: 61.5%
Stimulation [22]: 1650%

O=C(O)CCC/C=C\CC1C2CCC(O2)C1CSc1ccccc1 (stereo not given)
A50 [23]: 0.8 µM

C=CCCSCC1C2CCC(O2)C1C/C=C\CCCC(=O)O (stereo not given)
IC50 [18]: 0.2 µM
A50 [23]: 32 µM
Kd [20]: 0.049 µM

CCC/C=C/CSCC1C2CCC(O2)C1CC=CCCCC(=O)O (stereo not given)
Duration [24]: <60 min
Activity MABP [25]: 76% and 192%
IC50 [7]: 0.4 µM
IC50 [8]: > 100 µM
A50 [23]: 26 µM
Kd [26]: 0.0031 µM

CCCSCC1C2CCC(O2)C1C/C=C\CCCC(=O)O (stereo not given)
Agonist activity [9]: 50%
Activity [27]: 50%
Activity [10]: 131% and 97%
IC50 [18]: 0.7 µM
Kd [20]: 0.097 µM

CCCCCCSC[C@H]1C2CCC(O2)[C@H]1C/C=C\CCCC(=O)O (stereo not given in full)
A50 [23]: 39 µM

CCSCC1C2CCC(O2)C1C/C=C\CCCC(=O)O (stereo not given)
Contraction [19]: 13%

CC/C=C\CCSCC1C2CCC(O2)C1C/C=C\CCCC(=O)O (stereo not given)
Duration [24]: >60 min
IC50 [7]: 0.38 µM
IC50 [8]: > 100 µM
Activity [10]: 245% and 97%
Kd [28]: 0.0004 µM
Inhibition [12]: 24.4%
Inhibition [13]: 56.9%
Stimulation [14]: 210%
Stimulation [29]: 900%
Stimulation [30]: 1920%
Stimulation [31]: 420%
Stimulation [32]: 1340%
IC50 [18]: 0.2 µM
A50 [23]: 0.2 µM
Inhibition [21]: 91.2%

CCCCCC[S+]([O-])CC1C2CCC(O2)C1C/C=C\CCCC(=O)O (stereo not given)
A50 [23]: 21 µM
Contraction [19]: 9%

CCCCCC(C)SCC1C2CCC(O2)C1C/C=C\CCCC(=O)O (stereo not given)
Duration [11]: 0 min

O=C(O)CCC/C=C\CC1C2CCC(O2)C1CSCCOc1ccccc1 (stereo not given)
A50 [23]: 0.1 µM

CSCC1C2CCC(O2)C1C/C=C\CCCC(=O)O (stereo not given)
Contraction [19]: 30%

CSCSCC1C2CCC(O2)C1C/C=C\CCCC(=O)O (stereo not given)
Contraction [19]: 28%

CCCCCCSC[C@H]1C2CC[C@@H](O2)[C@H]1C/C=C\CCCC(=O)O (single isomer, unassigned; (-))
Duration [24]: <60 min
Activity MABP [25]: 107% and 153%
IC50 [7]: 0.5 µM
IC50 [8]: > 100 µM
Kd [28]: 0.0016 µM
Inhibition [33]: 7%
Inhibition [34]: 17%
Inhibition [12]: 69%
Inhibition [35]: 3%
Inhibition [36]: 29%
Stimulation [37]: 174%
Stimulation [38]: 230%
Stimulation [29]: 556%
Stimulation [39]: 137%
Stimulation [40]: 404%
IC50 [18]: 1 µM
A50 [23]: 25 µM

CCCCSCC1C2CCC(O2)C1C/C=C\CCCC(=O)O (stereo not given)
Agonist activity ([9]; 1 mg/kg): 58% and 98%
Activity [10]: 136% and 180%
Duration [11]: <60 min

CCCCCCS(=O)(=O)CC1C2CCC(O2)C1C/C=C\CCCC(=O)O (stereo not given)
A50 [23]: 8 µM

O=C(O)CCC/C=C\CC1C2CCC(O2)C1CSCCc1ccccc1 (stereo not given)
A50 [23]: 23 µM

CCCCCCSC[C@H]1C2CC[C@@H](O2)[C@H]1C/C=C\CCCC(=O)O (single isomer, unassigned; (+)) [listing 2 of 2 here]
Contraction [19]: 6%

CCC/C=C\CSCC1C2CCC(O2)C1C/C=C\CCCC(=O)O (stereo not given)
Duration [24]: <60 min
Activity MABP [25]: 98% and 194%
IC50 [7]: 1.6 µM
IC50 [8]: > 100 µM
A50 [23]: 4.3 µM

CCC/C=C(\C)CSCC1C2CCC(O2)C1CC=CCCCC(=O)O (stereo not given)
IC50 [7]: 1.6 µM
IC50 [8]: > 100 µM
A50 [23]: 46 µM

O=C(O)CCC/C=C\CC1C2CCC(O2)C1CSCCCc1ccccc1 (stereo not given)
A50 [23]: 0.2 µM

O=C(O)CCCC=CCC1C2CCC(O2)C1CSC/C=C/c1ccccc1 (stereo not given)
A50 [23]: 0.7 µM

CC/C=C/CCSCC1C2CCC(O2)C1CC=CCCCC(=O)O (stereo not given)
A50 [23]: 0.04 µM

CCCCCSCCC1C2CCC(O2)C1C/C=C\CCCC(=O)O (stereo not given)
Stimulation [1]: 13%
Stimulation [2]: -45%
Stimulation [3]: -75%
inhibition [41]: 33%
inhibition [42]: 80%
inhibition [43]: 90%
